Experimental data pooled from the literature.
Each line is one published result; the experiments were not run side by side.
Target: Serine/threonine-protein kinase Chk1 (CHEK1, Homo sapiens, UniProt O14757)
Action: inhibitor
Sequence (O14757 1-476, as in one of the studies): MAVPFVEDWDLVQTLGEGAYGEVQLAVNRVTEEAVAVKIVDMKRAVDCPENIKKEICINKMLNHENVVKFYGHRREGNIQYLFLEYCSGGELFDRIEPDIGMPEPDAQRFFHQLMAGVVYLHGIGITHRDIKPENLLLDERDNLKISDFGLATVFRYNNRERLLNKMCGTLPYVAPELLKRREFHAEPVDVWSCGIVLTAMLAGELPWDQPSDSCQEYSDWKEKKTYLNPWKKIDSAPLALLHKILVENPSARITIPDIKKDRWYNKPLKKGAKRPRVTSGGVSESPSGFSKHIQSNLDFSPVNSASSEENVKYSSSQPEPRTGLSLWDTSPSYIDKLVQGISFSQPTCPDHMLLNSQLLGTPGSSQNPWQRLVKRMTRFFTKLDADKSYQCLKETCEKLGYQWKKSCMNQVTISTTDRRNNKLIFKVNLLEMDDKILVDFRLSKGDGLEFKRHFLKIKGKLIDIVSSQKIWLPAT

SMILES | effect on | technique | cell line | tested at | inhibition [%]
Cc1ccc(Nc2nccc(N(C)c3ccc4c(C)n(C)nc4c3)n2)cc1S(N)(=O)=O | enzyme activity |  |  | 10 µM | -6
COc1cc2ncnc(Nc3ccc(Oc4ccccc4)cc3C)c2cc1OC | enzyme activity |  |  | 1 µM | 6
c1ccc(CNc2nc(N3CCOc4ccccc43)nc3c2CCCC3)cc1 | target engagement in cells | chemoproteomics |  | 20 mM | -3.2
CN(C)C1CCN(CC#Cc2nn(C3CCCC3)c3nc(NCc4ccccc4)ncc23)C1 (stereo not drawn) | enzyme activity | FRET |  | 10 µM | 15
CSc1nc(C)c(-c2ccnc(Nc3ccc(N4CCOCC4)cc3)c2)[nH]1 | enzyme activity |  |  | 10 µM | 12.4
CCOc1cc(-c2nncn2C)ccc1Nc1ncc2cc(C)nc(NCC(C)(C)C)c2n1 | enzyme activity | FRET |  | 1 µM | < 15
CCCOc1ccc(/C=C2\SC(=O)NC2=O)cc1 | enzyme activity | mobility shift |  | 5 µM | -20
CNCc1ccc(-c2cc(-c3nc(-c4ccc(S(=O)(=O)C(C)C)cc4)cnc3N)on2)cc1 | enzyme activity |  |  | 0.4 µM | 15
CCN1CCN(Cc2ccc(NC(=O)c3ccc(C)c(Oc4ccnc5[nH]ccc45)c3)cc2C(F)(F)F)CC1 | target engagement in cells | chemoproteomics | A-375 | 50 nM | -156
O=C(CSc1nc2nccnc2c(=O)n1CCc1ccccc1)Nc1nccs1 | enzyme activity |  |  | 10 µM | -11
CCN1CCN(Cc2ccc(NC(=O)c3ccc(C)c(/C=C/c4cnc5[nH]ccc5c4OC)c3)cc2C(F)(F)F)CC1 | target engagement in cells | chemoproteomics | A-375 | 0.5 µM | -126
CNC(=O)c1cc(Oc2ccc(NC(=O)Nc3ccc(Cl)c(C(F)(F)F)c3)cc2)ccn1 | enzyme activity |  |  | 10 µM | -27
